Kir21 inh: Kir2.1 (mouse) channel inhibition | P35561 | HEK293-Kir2.1, FluxOR thallium flux fluorescence; hits give low values | B-score at 10 µM | 310,000 compounds, 0.85% hits;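 active = fluorescence ratio B-score at or below minus 3 SD of library scores, with starting-brightness B-score within 2 SD, cut at about -4.2 in these data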;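 note: channel flux triggered by added potassium and thallium sulfate stimulus; B-score of peak minus minimum fluorescence over baseline after thallium stimulus; more negative B-score means stronger Kir2.1 block with less thallium influx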
KCNK9 inh: human KCNK9 channel inhibition. 310,000 compounds, 1.2% hits. AID 488922. Q9NPC2. HEK293 KCNK9, FluxOR thallium flux fluorescence; hits give low values. B-score at 10 µM;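 active = ratio B-score over 3 SD below the library mean, with starting fluorescence within 5 SD of its mean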;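 note: negative B-score means less thallium flux so channel inhibition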
Target sequence (Q9NPC2 whole entry, looked up): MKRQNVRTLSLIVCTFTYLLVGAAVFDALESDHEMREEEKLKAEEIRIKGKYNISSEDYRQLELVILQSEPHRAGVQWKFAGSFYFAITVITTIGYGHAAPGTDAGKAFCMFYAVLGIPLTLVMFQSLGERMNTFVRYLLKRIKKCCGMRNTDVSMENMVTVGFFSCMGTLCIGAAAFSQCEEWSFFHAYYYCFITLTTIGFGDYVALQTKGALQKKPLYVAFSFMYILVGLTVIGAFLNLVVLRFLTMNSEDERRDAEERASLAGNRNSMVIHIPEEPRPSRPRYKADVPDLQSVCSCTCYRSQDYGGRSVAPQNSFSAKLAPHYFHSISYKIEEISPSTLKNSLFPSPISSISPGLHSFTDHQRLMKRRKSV
KCNK3 block: human KCNK3 channel inhibition, primary screen | CHO-KCNK3 thallium flux, FluxOR fluorescence; hits give low values | B-score at 10 µM | 340,000 compounds, 0.84% hits | AID 602410;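 active = B-score under library mean minus 4 SD, starting fluorescence ratio at most library mean plus 5 SD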;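 note: more negative B-score means stronger inhibition of thallium flux through KCNK3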
KCNQ1 block: human KCNQ1 channel inhibition; P51787; CHO-K1 KCNQ1, FluxOR thallium flux fluorescence; hits give high values; B-score at 10 µM; 310,000 compounds, 1.3% hits;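 active = compounds whose thallium flux B-score, printed positive for inhibition, exceeds three library SD while starting fluorescence stays within three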;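 note: channel opened by potassium depolarization with thallium stimulus after 20 min compound exposure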
KCNQ1 pot: potentiators or activators of human KCNQ1 potassium channel | P51787 | CHO-K1 KCNQ1, thallium flux FluxOR fluorescence; hits give high values | B-score at 10 µM | 310,000 compounds, 0.35% hits | AID 2648;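 active = fluorescence ratio B-score, a plate-corrected score, at least three library SD, with initial intensity B-score within 5 SD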
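assay system = KCNQ1-transfected CHO-K1 cells | medium = assay buffer with matched DMSO | probe or stimulus = depolarizing K+/Tl+ stimulus, K2SO4 and Tl2SO4 each 12.5 mM in 5x stock | dosing = single dose | incubation = dye 90 min, compound 20 min, room temperature | detection = kinetic FluxOR fluorescence, 10 s baseline plus 110 s post-stimulus | evaluation = ratio B score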
hERG rescue: hERG (human) protection from proarrhythmic block; Q12809; AID 1511; 310,000 compounds, 0.51% hits; activation (rescue from dofetilide block), less the hit threshold, % at 10 µM; CHO-hERG, FluxOR thallium flux, dofetilide IC70 present;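 active = activation above the mean of controls blocked by dofetilide plus 5 SD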;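 note: thallium influx through hERG after potassium depolarization seen as dye fluorescence rise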
The depositor's hits bear a star; i = inactive; . = not tested or not shown. Sampled rows, rich in hits. Any-hit rate of the full collection: about 3.7%.

SMILES	Kir21 inh	KCNK9 inh	KCNK3 block	KCNQ1 block	KCNQ1 pot	hERG rescue
CCCN1CN(c2ccccc2)C(=S)N(c2ccccc2)C1	1.4	i	i	i	i	-6
CC(C)c1ccc(NC(=O)C(c2ccc3c(c2)OCO3)N2CCCCC2)cc1 (configuration not stated)	-0.1	-7.4*	i	i	i	-19
O=C(/C(=C\c1ccccc1)c1nc2ccccc2[nH]1)c1ccc(Cl)cc1	-2	i	i	i	i	-9
CCOC(=O)C1=C(C)N=c2s/c(=C\c3ccc(OCC(=O)O)cc3)c(=O)n2C1c1ccc(Cl)cc1 (configuration not stated)	-1.1	i	i	7*	i	-7
CCOc1ccc(N=C(C)c2ccccc2O)cc1	0	i	i	i	i	-1
c1ccc(-c2nc(N3CCN(c4ccccc4)CC3)nc(-n3ccnc3)n2)cc1	-0.1	-7.1*	i	i	i	-14
Cc1cccc(CN2CCN(c3ncccn3)CC2)c1	-0.65	i	i	i	i	2
c1ccc2c(c1)CCN(c1nc(CN3CCOCC3)nc3sc4c(c13)CCCC4)C2	-1	i	i	6*	i	-13
CC(C)(C)C(=O)NC(=S)NNC(=O)c1ccc(-c2ccccc2)cc1	-1	i	i	i	66*	6.3*
Cc1n[nH]c(=O)c2c(NC(=O)CSc3nn(-c4ccc(F)cc4)c(=S)s3)oc(C)c12	0.41	i	i	6*	i	-16
CN(C)c1cccc(C(=O)OCC(=O)NC(=O)NCc2ccccc2)c1	.	.	i	.	.	.
Cc1ccc(-c2[nH]nc3c2C(c2cccnc2)C(C#N)=C(N)O3)cc1 (configuration not stated)	0.61	i	i	i	i	5.0*
N#CC1(CCCN2CCCCC2)c2ccccc2CCc2ccccc21	-5.6*	i	i	i	i	-11
O=C(COC(=O)C1CC2C=CC1C2)Nc1ccc([N+](=O)[O-])cc1 (configuration not stated)	.	.	i	.	.	.
CC(C)(C)c1nc(SCC(=O)NCc2ccco2)c2ccccc2n1	-8*	i	i	i	i	-5
CCOC(=O)c1cc(-c2ccc(Cl)cc2)nc2onc(C)c12	1.1	-8*	.	i	i	-9
O=C(c1ccc(Cl)cc1)N1CCN=C1c1ccccc1	-4.5*	i	i	i	i	-10
CCOC(=O)c1c(N)sc(C(O)(C(F)(F)F)C(F)(F)F)c1-c1ccccc1	-0.86	-7.5*	i	i	i	-18
O=C(NC(=S)NCCc1ccccc1)c1ccco1	-0.9	i	i	i	i	-3
CC1C(=O)C(C)C(c2ccc(Br)cc2)NC1c1ccc(Br)cc1 (configuration not stated)	-0.18	i	i	6*	i	-9
COc1ccc(C(=O)C(/C=N/O)=N/Nc2ccc(F)cc2)cc1	-0.39	i	i	10*	i	-9
Cc1ccc(S(=O)(=O)NCC(=O)OCC(=O)NC2CCCCC2)cc1	.	.	i	.	.	.
COc1ccc(OC)c(NC(=O)c2ccc3c(c2)OCO3)c1	-0.68	i	i	i	i	-4
COc1ccc(N2CCN(Cc3cc4c(cc3O)CCC4)CC2)cc1	2.6	i	i	i	i	-16
CCOC(=O)Nc1ccc2c(c1)N(C(=O)CN)c1ccccc1CC2	-1.7	i	i	i	i	-6
SMILES	Kir21 inh	KCNK9 inh	KCNK3 block	KCNQ1 block	KCNQ1 pot	hERG rescue
Cc1cc(C(=O)OCC(=O)Nc2cccnc2Cl)c2ccccc2n1	-2.1	i	i	i	i	-3
Cn1nc([N+](=O)[O-])nc1Sc1nnnn1-c1ccc(C(=O)O)cc1	-1	i	i	i	i	-11
COC(=O)c1ccc2c(=O)n(Cc3ccc4c(c3)OCO4)c(SCC(=O)N3CCCC3)nc2c1	0.08	i	.	i	i	-15
CCCNC(=O)NS(=O)(=O)c1ccc(Cl)cc1	0.31	i	i	i	i	-6
COc1ccccc1C(O)(c1ccccc1)c1ccccc1OC	.	.	-10*	.	.	.
CCN1CCN(c2ccc(S(=O)(=O)N3CCOCC3)cc2NC(=O)CC(NC(C)=O)c2ccccc2)CC1 (configuration not stated)	.	.	i	.	.	.
O=C(NNC1CC(=O)N(c2ccc(Br)cc2)C1=O)c1ccco1 (configuration not stated)	-1.6	i	i	i	i	-6
CCOC(=O)C1=C(C)N=C2SC(C(=O)OC)=CC(=O)N2C1c1ccc(OC)cc1 (configuration not stated)	-5.7*	i	i	i	i	-23
CC(=O)Nc1ccc(NC(=O)C2CCN(c3ccc(C(F)(F)F)cn3)CC2)cc1	0.1	i	i	i	i	-2
Cc1oc(-c2ccccc2Cl)nc1CSCC(=O)NC1CCCC1	-4.7*	i	i	i	i	-8
CCCCC(CC)C(=O)Nc1ccc(C)c(O)c1 (configuration not stated)	-2.8	-7.5*	i	i	i	-10
COc1cccc(C2(O)CCN(C(=O)C3CCC3)CC2)c1	0.02	i	i	i	i	4.8*
Cc1cc(C(=O)N2CCCC(N3CCN(c4ccccc4C)CC3)C2)nc(C)n1 (configuration not stated)	0.49	i	i	i	i	-9
CC(C)CN(CC(C)C)S(=O)(=O)c1cc([N+](=O)[O-])ccc1N1CCCCCC1	-2.2	i	i	7*	i	0
COc1cc(NC(=S)N2CCN(c3ccccn3)CC2)cc(OC)c1	0.31	i	i	i	i	-2
Cc1ccc(SCC(=O)c2cc(C)c(O)c(C)c2)cc1	-0.04	i	i	i	i	-6
CC(=O)C1=C(C)NC(SCC(=O)Nc2nc3ccccc3s2)=C(C#N)C1c1ccc(Cl)cc1 (configuration not stated)	-0.01	i	i	7*	i	-8
COc1cc(CNCCc2ccccc2)cc(Cl)c1OCc1ccccc1	-13*	i	i	7*	i	-26
O=C(NC(=S)N1CCCCCC1)c1ccccc1	0.07	i	i	i	i	5.8*
O=C(Oc1ccc(C(=S)N2CCOCC2)cc1Cl)c1ccccc1F	-5.8*	i	i	i	i	-3
